pIC50: −log10 of the molar value. Calls of active or inactive are those of the source. The rule behind the calls is not given here.
Assays:
Danio rerio [1] = species: Danio rerio; experiment: Toxicity in transgenic zebrafish embryos assessed as developmental deffect at 50 nM to 1.25 uM after 24 hrs; type: organism-based; settings: in vivo, 0.05 µM
Procedure, shortened: (§1)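 Zebrafish embryos exposed from 24 hpf to 50 nM–1.25 μM in Danieau's solution (pigmentation blocked with 1-phenyl-2-thiourea at 12 hpf); solution washed out at 48 hpf, then scored for viability and gross morphological abnormalities.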

Danio rerio [2] = species: Danio rerio; experiment: Toxicity in transgenic zebrafish embryos assessed as effect on viability at 50 nM to 1.25 uM after 74 hrs; type: organism-based; settings: in vivo, 0.05 µM; procedure, shortened: as §1
[3] = Cytotoxicity against human H1299 cells after 3 days by MTS assay; type: functional, cell-based; settings: NCI-H1299, 72 h
Procedure, shortened: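 H1299 NSCLC cells seeded at 5 × 10³ cells/well, treated next day with graded concentrations (0.1% DMSO as dilution control); proliferation read by MTS after 3 days; at least three replicate wells; IC50 taken as mean of triplicate experiments.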

Danio rerio [4] = species: Danio rerio; experiment: Toxicity in transgenic zebrafish embryos assessed as effect on growth at 50 nM to 1.25 uM after 74 hrs; type: organism-based; settings: in vivo, 0.05 µM; procedure, shortened: as §1
[5] = molecular target: Heat shock protein HSP 90-beta (Homo sapiens) (UniProt P08238); experiment: Inhibition of HSP90 binding to HIF1alpha in human H1299 cells at 12.5 uM after 30 mins by immunoprecipitation and immunoblotting analysis; type: cell-based; settings: 1.25 uM, in the assay text read “1.25 uM” for “12.5 uM”
Procedure, shortened: (§2)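 Cell-free format: lysates of H1299 cells pretreated with 100 μM CoCl₂ for 5 h, incubated with compound at 1.25 μM, with or without 20 mM ATP, 30 min at 37 °C. HIF-1α immunoprecipitated (antibody overnight, 4 °C; protein G-agarose 2 h, 4 °C), resolved on 6% SDS-PAGE, blotted for HSP90.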

Danio rerio [6] = species: Danio rerio; experiment: Toxicity in transgenic zebrafish embryos assessed as developmental deffect at 10 uM after 24 hrs; type: organism-based; settings: in vivo
Danio rerio [7] = species: Danio rerio; experiment: Antiangiogenic activity in transgenic zebrafish assessed as depletion of subintestinal veins at 50 nM to 1250 nM after 72 hrs; type: functional, organism-based
Procedure, shortened: (§3)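 Tg(fli:EGFP)^y1 embryos, treated with 1-phenyl-2-thiourea at 12 hpf to block pigmentation, placed in Danieau's solution ± test agents (50, 250, 1250 nM) at 24 hpf; solution washed out at 48 hpf; subintestinal vessels imaged in 72 hpf larvae against DMSO control.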

Danio rerio [8] = species: Danio rerio; experiment: Antiangiogenic activity in transgenic zebrafish embryos
[9] = molecular target: Heat shock protein HSP 90-beta (Homo sapiens) (UniProt P08238); experiment: Inhibition of HSP90 in human H1299 cells assessed as reduction of HIF1alpha level treated for 72 hrs followed by incubated for 12 hrs under hypoxia condition by Western blot analysis; type: cell-based
Procedure, shortened: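 H1299 cells left untreated or exposed to test agents at each concentration for 72 h, then held under hypoxia (1% O₂) for 12 h; lysates immunoblotted with monoclonal anti-HIF-1α antibody.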

[10] = molecular target: Heat shock protein HSP 90-beta (Homo sapiens) (UniProt P08238); experiment: Inhibition of HSP90 binding to HIF1alpha in human H1299 cells at 12.5 uM after 30 mins by immunoprecipitation and immunoblotting analysis in presence of ATP; type: cell-based; settings: 1.25 uM, in the assay text read “1.25 uM” for “12.5 uM”; procedure, shortened: as §2
Danio rerio [11] = species: Danio rerio; experiment: Antiangiogenic activity in transgenic zebrafish at 0.05 to 1.25 uM up to 72 hrs; type: functional, organism-based; procedure, shortened: as §3
Danio rerio [12] = species: Danio rerio; experiment: Toxicity in transgenic zebrafish embryos assessed as effect on viability after 24 hrs; type: organism-based; settings: in vivo
Procedure, shortened: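 Tg(fli:EGFP)y1 zebrafish embryos, with pigment suppressed by 1-phenyl-2-thiourea from 12 hpf, were placed at 24 hpf in Danieau's solution with or without compound (50 nM to 1.25 μM). The solution was washed out at 48 hpf, and embryos were examined for viability and gross morphological abnormalities, with DMSO as the control.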

Danio rerio [13] = species: Danio rerio; experiment: Antiangiogenic activity in transgenic zebrafish at 50 nM up to 72 hrs; type: functional, organism-based; procedure, shortened: as §3
Danio rerio [14] = species: Danio rerio; experiment: Toxicity in transgenic zebrafish embryos assessed as developmental deffect at 50 nM to 10 uM after 24 hrs; type: organism-based; settings: in vivo, 0.05 µM
Procedure, shortened: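 Tg(fli:EGFP)y1 zebrafish embryos were exposed dose-dependently from 50% epiboly (5.3 hpf) across 50 nM to 10 μM, then scored for developmental defects. Pigmentation was blocked with 1-phenyl-2-thiourea at 12 hpf, and compounds were given in Danieau's solution, with DMSO as the negative control.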

Danio rerio [15] = species: Danio rerio; experiment: Antiangiogenic activity in transgenic zebrafish assessed as depletion of subintestinal veins after 72 hrs; type: functional, organism-based; procedure, shortened: as §3

Chain of Heat shock protein HSP 90-beta (Homo sapiens) (P08238 whole entry): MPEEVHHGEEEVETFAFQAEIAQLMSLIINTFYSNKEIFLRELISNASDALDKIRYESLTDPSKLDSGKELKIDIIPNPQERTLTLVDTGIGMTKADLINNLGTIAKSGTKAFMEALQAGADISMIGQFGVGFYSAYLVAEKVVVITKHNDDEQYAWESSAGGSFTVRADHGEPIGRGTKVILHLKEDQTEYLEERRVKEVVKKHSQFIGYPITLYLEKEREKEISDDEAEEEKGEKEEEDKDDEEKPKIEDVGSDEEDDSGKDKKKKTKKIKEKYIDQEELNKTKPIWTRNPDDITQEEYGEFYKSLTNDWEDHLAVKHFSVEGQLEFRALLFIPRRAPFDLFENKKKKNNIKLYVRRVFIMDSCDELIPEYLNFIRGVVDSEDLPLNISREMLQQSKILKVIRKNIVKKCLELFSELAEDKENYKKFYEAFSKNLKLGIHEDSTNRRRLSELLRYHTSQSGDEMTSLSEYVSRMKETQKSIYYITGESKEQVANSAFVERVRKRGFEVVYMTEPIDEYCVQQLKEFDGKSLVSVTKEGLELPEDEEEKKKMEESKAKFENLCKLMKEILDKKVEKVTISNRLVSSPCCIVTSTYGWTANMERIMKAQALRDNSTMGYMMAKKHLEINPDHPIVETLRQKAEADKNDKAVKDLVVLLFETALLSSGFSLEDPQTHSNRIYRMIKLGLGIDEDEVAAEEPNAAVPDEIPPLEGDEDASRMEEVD

SMILES	pIC50 [3]	further results
COc1ccc([C@H](C)C(=O)c2ccc3c(c2OC)C=CC(C)(C)O3)cc1OC	6.31	Activity (Danio rerio [1]): Non-toxic; Activity (Danio rerio [2]): Non-toxic; Activity (Danio rerio [4]): Non-toxic; inhibition [5]: Active; Activity (Danio rerio [6]): Toxic; Activity (Danio rerio [7]): Active; Activity (Danio rerio [8]): Dose-dependent effect; inhibition [9]: Active; inhibition [10]: inactive
COc1ccc([C@@H](C)C(=O)c2ccc3c(c2OC)C=CC(C)(C)O3)cc1OC	5.89	Activity (Danio rerio [1]): Non-toxic; Activity (Danio rerio [2]): Non-toxic; Activity (Danio rerio [4]): Non-toxic; Activity (Danio rerio [6]): Toxic; Activity (Danio rerio [8]): Dose-dependent effect; inhibition [9]: Active
COc1ccc(C2(C(=O)c3ccc4c(c3OC)C=CC(C)(C)O4)CC2)cc1OC	3.99	–
COc1ccc(CC(=O)c2ccc3c(c2)C=CC(C)(C)O3)cc1OC	6.00	–
COc1cc2c(cc1OC)[C@@H]1/C(=N/O)c3ccc4c(c3O[C@@H]1CO2)C=CC(C)(C)O4	6.52	–
COc1cc2c(cc1OC)[C@@H]1[C@H](OC(N)=O)c3ccc4c(c3O[C@@H]1CO2)C=CC(C)(C)O4	6.96	Activity (Danio rerio [11]): inactive; inhibition [9]: Active
COc1cc2c(cc1OC)[C@@H]1C(=O)c3ccc4c(c3O[C@@H]1CO2)CCC(C)(C)O4	6.85	–
CC1(C)C=Cc2c(ccc3c2O[C@@H]2COc4cc(O)c(O)cc4[C@@H]2C3=O)O1	5.00	–
COc1cc2c(cc1OC)[C@@H]1C(=O)c3ccc4c(c3O[C@@H]1CO2)C=CC(C)(C)O4 [DEGUELIN]	6.96	Activity (Danio rerio [12]): Dose-dependent effect; Activity (Danio rerio [13]): inactive; Activity (Danio rerio [14]): Toxic
COc1cc2c(cc1O)[C@@H]1C(=O)c3ccc4c(c3O[C@@H]1CO2)C=CC(C)(C)O4	6.01	–
COc1cc2c(cc1OC)[C@@H]1/C(=N/OCc3ccccc3)c3ccc4c(c3O[C@@H]1CO2)C=CC(C)(C)O4	< 3.30	–
C=CCOc1ccc2c(c1CC=C(C)C)O[C@@H]1COc3cc(OC)c(OC)cc3[C@@H]1C2=O	< 3.30	–
COc1ccc(C2COc3c(ccc4c3C=CC(C)(C)O4)C2=O)cc1OC (racemic)	5.35	–
COc1cc2c(cc1OC)C1=Cc3ccc4c(c3O[C@@H]1CO2)C=CC(C)(C)O4	< 3.30	–
COc1cc2c(cc1OC)[C@@H]1C(=O)c3ccc4c(c3O[C@@H]1CO2)C(O)C(O)C(C)(C)O4 (some centres undefined)	< 3.30	–
COc1cc2c(cc1OC)[C@@H]1[C@H](OCc3ccccc3)c3ccc4c(c3O[C@@H]1CO2)C=CC(C)(C)O4	< 3.30	–
COc1cc2c(cc1OC)-c1c(oc3c4c(ccc3c1=O)OC(C)(C)C=C4)CO2 [DEHYDRODEGUELIN]	< 3.30	–

SMILES	pIC50 [3]	further results
CO/N=C1\c2ccc3c(c2O[C@@H]2COc4cc(OC)c(OC)cc4[C@H]12)C=CC(C)(C)O3	5.37	–
CCCO[C@@H]1c2ccc3c(c2O[C@@H]2COc4cc(OC)c(OC)cc4[C@H]12)C=CC(C)(C)O3	4.98	–
COc1cc2c(cc1OC)[C@@H]1C(=O)c3ccc(OC(C)=O)c(CC=C(C)C)c3O[C@@H]1CO2	< 3.30	–
COc1cc2c(cc1OC)[C@@H]1[C@H](O)c3ccc4c(c3O[C@@H]1CO2)C=CC(C)(C)O4	8.00	Activity (Danio rerio [11]): inactive; inhibition [9]: Active
COc1cc2c(cc1OC)[C@@H]1C(=O)c3ccc(OCc4ccccc4)c(CC=C(C)C)c3O[C@@H]1CO2	< 3.30	–
COc1cc2c(cc1OC)C(C(=O)c1ccc3c(c1)C=CC(C)(C)O3)CCO2 (racemic)	5.42	–
COc1cc2c(cc1O)OC[C@H]1Oc3c(ccc4c3C=CC(C)(C)O4)C(=O)[C@@H]21	6.06	–
COc1cc2c(cc1OC)[C@@H]1Cc3ccc4c(c3O[C@@H]1CO2)C=CC(C)(C)O4	5.38	–
COc1cc2c(cc1OC)[C@@H]1[C@H](OC)c3ccc4c(c3O[C@@H]1CO2)C=CC(C)(C)O4	5.39	–
COc1cc2c(cc1OC)[C@@H]1C(=O)c3ccc(OC)c(CC=C(C)C)c3O[C@@H]1CO2 [ROTENONIC ACID, METHYL ETHER]	5.28	–
COc1ccc(CC(=O)c2ccc3c(c2OC)C=CC(C)(C)O3)cc1OC	6.85	Activity (Danio rerio [15]): Dose-dependent effect; Activity (Danio rerio [1]): Non-toxic; Activity (Danio rerio [2]): Non-toxic; Activity (Danio rerio [4]): Non-toxic; inhibition [5]: Active; Activity (Danio rerio [6]): Toxic; Activity (Danio rerio [8]): Dose-dependent effect; inhibition [9]: Active; inhibition [10]: inactive
COc1ccc(C(C)C(=O)c2ccc3c(c2OC)C=CC(C)(C)O3)cc1OC (racemic)	6.14	–
CCO[C@@H]1c2ccc3c(c2O[C@@H]2COc4cc(OC)c(OC)cc4[C@H]12)C=CC(C)(C)O3	5.01	–
COc1ccc(C(C)(C)C(=O)c2ccc3c(c2OC)C=CC(C)(C)O3)cc1OC	5.49	–
COc1cc2c(cc1OC)[C@@H]1[C@H](OC(C)=O)c3ccc4c(c3O[C@@H]1CO2)C=CC(C)(C)O4	6.17	–
COc1cc2c(cc1OC)[C@@H]1C(=O)c3ccc(O)c(CC=C(C)C)c3O[C@@H]1CO2 [ROTENONIC ACID]	5.01	–

Source: ChEMBL document CHEMBL2176867, “Design, synthesis, and biological evaluation of novel deguelin-based heat shock protein 90 (HSP90) inhibitors targeting proliferation and angiogenesis” (J Med Chem, 2012)
